≈ marks a conversion by molar mass, not a printed value.
Columns and labels:
Format in all cases: functional
Aspergillus niger [1] = assay: Antifungal activity against Aspergillus niger ATCC 9029 after 24 hrs by broth microdilution method; details: ATCC 9029, 24 h
Procedure, shortened: (§1)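 Broth dilution MIC, with fluconazole as the comparator. Each drug was serially diluted tenfold in BHI broth over nine tubes (10^-1 to 10^-9). Each tube received a suspension of stock culture diluted in BHI. Tubes were kept 24 h at 37 °C, and growth was judged by turbidity.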

Enterococcus faecalis = assay: Antibacterial activity against Enterococcus faecalis ATCC 35550 after 24 hrs by broth microdilution method; details: ATCC 35550, 24 h
Procedure, shortened: (§2)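 Broth dilution MIC, with ciprofloxacin as the comparator. Nine […] serial dilutions of each drug (10^-1 to 10^-9) were made in brain heart infusion (BHI) broth. Stock culture was diluted into BHI, and this suspension was added to each dilution tube. Tubes were incubated 24 h at 37 °C, and the MIC was read by turbidity.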

Pseudomonas aeruginosa = assay: Antibacterial activity against Pseudomonas aeruginosa ATCC 25619 after 24 hrs by broth microdilution method; details: ATCC 25619, 24 h; procedure, shortened: as §2
Staphylococcus aureus = assay: Antibacterial activity against Staphylococcus aureus ATCC 12598 after 24 hrs by broth microdilution method; details: ATCC 12598, 24 h; procedure, shortened: as §2
Escherichia coli = assay: Antibacterial activity against Escherichia coli ATCC 25922 after 24 hrs by broth microdilution method; details: ATCC 25922, 24 h; procedure, shortened: as §2
Candida albicans [2] = assay: Antifungal activity against Candida albicans ATCC 2091 after 24 hrs by broth microdilution method; details: ATCC 2091, 24 h; procedure, shortened: as §1
Candida albicans [3] = assay: Ratio of fluconazole MIC to compound MIC for Candida albicans ATCC 2091 after 24 hrs by broth microdilution method
Aspergillus niger [4] = assay: Ratio of fluconazole MIC to compound MIC for Aspergillus niger ATCC 9029 after 24 hrs by broth microdilution method

Structure (SMILES) | MIC (Aspergillus niger [1]) | MIC (Enterococcus faecalis) | MIC (Pseudomonas aeruginosa) | MIC (Staphylococcus aureus) | MIC (Escherichia coli) | MIC (Candida albicans [2]) | Ratio (Candida albicans [3]) | Ratio (Aspergillus niger [4])
CCOC(=O)c1cc(O)c(OCc2cc(=O)oc3c2ccc2ccccc23)c(O)c1 | 100 µg/mL (≈ 246 µM) | 0.2 µg/mL (≈ 0.492 µM) | 100 µg/mL (≈ 246 µM) | 1.6 µg/mL (≈ 3.94 µM) | 100 µg/mL (≈ 246 µM) | 100 µg/mL (≈ 246 µM) |  | 
CCOC(=O)c1cc(O)c(OCc2cc(=O)oc3ccc(OC)cc23)c(O)c1 | 100 µg/mL (≈ 259 µM) | 0.2 µg/mL (≈ 0.518 µM) | 100 µg/mL (≈ 259 µM) | 0.8 µg/mL (≈ 2.07 µM) | 100 µg/mL (≈ 259 µM) | 100 µg/mL (≈ 259 µM) |  | 
CCOC(=O)c1cc(O)c(OCc2cc(=O)oc3cc(OC)ccc23)c(O)c1 | 100 µg/mL (≈ 259 µM) | 0.8 µg/mL (≈ 2.07 µM) | 100 µg/mL (≈ 259 µM) | 1.6 µg/mL (≈ 4.14 µM) | 100 µg/mL (≈ 259 µM) | 100 µg/mL (≈ 259 µM) |  | 
CCOC(=O)c1cc(O)c(OCc2cc(=O)oc3ccc(Cl)cc23)c(O)c1 | 100 µg/mL (≈ 256 µM) | 0.2 µg/mL (≈ 0.512 µM) | 100 µg/mL (≈ 256 µM) | 0.4 µg/mL (≈ 1.02 µM) | 100 µg/mL (≈ 256 µM) | 100 µg/mL (≈ 256 µM) |  | 
CCOC(=O)c1cc(O)c(OCc2cc(=O)oc3cc(Cl)ccc23)c(O)c1 | 100 µg/mL (≈ 256 µM) | 3.12 µg/mL (≈ 8 µM) | 100 µg/mL (≈ 256 µM) | 12.5 µg/mL (≈ 32 µM) | 100 µg/mL (≈ 256 µM) | 100 µg/mL (≈ 256 µM) |  | 
CCOC(=O)C(Cc1ccc(OCc2cc(=O)oc3ccc(C)cc23)cc1)NC(=O)c1ccccc1 (stereo unspecified) | 0.2 µg/mL (≈ 0.412 µM) | 0.8 µg/mL (≈ 1.65 µM) | 100 µg/mL (≈ 206 µM) | 100 µg/mL (≈ 206 µM) | 100 µg/mL (≈ 206 µM) | 0.2 µg/mL (≈ 0.412 µM) | 80 | 40
CCOC(=O)C(Cc1ccc(OCc2cc(=O)oc3cc(C)ccc23)cc1)NC(=O)c1ccccc1 (stereo unspecified) | 0.2 µg/mL (≈ 0.412 µM) | 0.8 µg/mL (≈ 1.65 µM) | 100 µg/mL (≈ 206 µM) |  | 100 µg/mL (≈ 206 µM) | 0.2 µg/mL (≈ 0.412 µM) | 80 | 40
CCOC(=O)C(Cc1ccc(OCc2cc(=O)oc3ccc(OC)cc23)cc1)NC(=O)c1ccccc1 (stereo unspecified) | 0.2 µg/mL (≈ 0.399 µM) | 0.4 µg/mL (≈ 0.798 µM) | 100 µg/mL (≈ 199 µM) | 100 µg/mL (≈ 199 µM) | 100 µg/mL (≈ 199 µM) | 0.2 µg/mL (≈ 0.399 µM) | 80 | 40
CCOC(=O)C(Cc1ccc(OCc2cc(=O)oc3cc(OC)ccc23)cc1)NC(=O)c1ccccc1 (stereo unspecified) | 0.2 µg/mL (≈ 0.399 µM) | 0.8 µg/mL (≈ 1.6 µM) | 100 µg/mL (≈ 199 µM) | 100 µg/mL (≈ 199 µM) | 100 µg/mL (≈ 199 µM) | 0.2 µg/mL (≈ 0.399 µM) | 80 | 40
CCOC(=O)C(Cc1ccc(OCc2cc(=O)oc3cc(C)cc(C)c23)cc1)NC(=O)c1ccccc1 (stereo unspecified) | 0.2 µg/mL (≈ 0.4 µM) | 0.2 µg/mL (≈ 0.4 µM) | 100 µg/mL (≈ 200 µM) |  | 100 µg/mL (≈ 200 µM) | 1.6 µg/mL (≈ 3.2 µM) |  | 40
CCOC(=O)C(Cc1ccc(OCc2cc(=O)oc3c(C)c(C)ccc23)cc1)NC(=O)c1ccccc1 (stereo unspecified) | 0.2 µg/mL (≈ 0.4 µM) | 0.2 µg/mL (≈ 0.4 µM) | 100 µg/mL (≈ 200 µM) | 100 µg/mL (≈ 200 µM) | 100 µg/mL (≈ 200 µM) | 0.8 µg/mL (≈ 1.6 µM) |  | 40
CCOC(=O)C(Cc1ccc(OCc2cc(=O)oc3ccc4ccccc4c23)cc1)NC(=O)c1ccccc1 (stereo unspecified) | 0.2 µg/mL (≈ 0.383 µM) | 0.4 µg/mL (≈ 0.767 µM) |  |  | 100 µg/mL (≈ 192 µM) | 1.6 µg/mL (≈ 3.07 µM) |  | 40
CCOC(=O)C(Cc1ccc(OCc2cc(=O)oc3c2ccc2ccccc23)cc1)NC(=O)c1ccccc1 (stereo unspecified) | 0.2 µg/mL (≈ 0.383 µM) | 0.2 µg/mL (≈ 0.383 µM) | 100 µg/mL (≈ 192 µM) | 50 µg/mL (≈ 95.9 µM) | 100 µg/mL (≈ 192 µM) | 12.5 µg/mL (≈ 24 µM) |  | 40
CCOC(=O)C(Cc1ccc(OCc2cc(=O)oc3ccc(Cl)cc23)cc1)NC(=O)c1ccccc1 (stereo unspecified) | 0.2 µg/mL (≈ 0.395 µM) | 0.2 µg/mL (≈ 0.395 µM) | 100 µg/mL (≈ 198 µM) | 100 µg/mL (≈ 198 µM) |  | 50 µg/mL (≈ 98.8 µM) |  | 40
CCOC(=O)C(Cc1ccc(OCc2cc(=O)oc3cc(Cl)ccc23)cc1)NC(=O)c1ccccc1 (stereo unspecified) | 0.2 µg/mL (≈ 0.395 µM) | 0.2 µg/mL (≈ 0.395 µM) | 100 µg/mL (≈ 198 µM) |  |  | 50 µg/mL (≈ 98.8 µM) |  | 40
CCOC(=O)c1cc(O)c(OCc2cc(=O)oc3ccc(C)cc23)c(O)c1 | 100 µg/mL (≈ 270 µM) | 0.2 µg/mL (≈ 0.54 µM) | 100 µg/mL (≈ 270 µM) | 1.6 µg/mL (≈ 4.32 µM) | 100 µg/mL (≈ 270 µM) | 100 µg/mL (≈ 270 µM) |  | 
CCOC(=O)c1cc(O)c(OCc2cc(=O)oc3cc(C)ccc23)c(O)c1 | 100 µg/mL (≈ 270 µM) | 0.2 µg/mL (≈ 0.54 µM) | 100 µg/mL (≈ 270 µM) | 12.5 µg/mL (≈ 33.8 µM) | 100 µg/mL (≈ 270 µM) | 100 µg/mL (≈ 270 µM) |  | 
CCOC(=O)c1cc(O)c(OCc2cc(=O)oc3cc(C)cc(C)c23)c(O)c1 | 100 µg/mL (≈ 260 µM) | 0.2 µg/mL (≈ 0.52 µM) | 100 µg/mL (≈ 260 µM) | 0.8 µg/mL (≈ 2.08 µM) | 100 µg/mL (≈ 260 µM) | 100 µg/mL (≈ 260 µM) |  | 
CCOC(=O)c1cc(O)c(OCc2cc(=O)oc3c(C)c(C)ccc23)c(O)c1 | 100 µg/mL (≈ 260 µM) | 0.2 µg/mL (≈ 0.52 µM) | 100 µg/mL (≈ 260 µM) | 0.2 µg/mL (≈ 0.52 µM) | 100 µg/mL (≈ 260 µM) | 100 µg/mL (≈ 260 µM) |  | 
CCOC(=O)c1cc(O)c(OCc2cc(=O)oc3ccc4ccccc4c23)c(O)c1 | 100 µg/mL (≈ 246 µM) | 0.2 µg/mL (≈ 0.492 µM) | 100 µg/mL (≈ 246 µM) | 0.4 µg/mL (≈ 0.984 µM) | 100 µg/mL (≈ 246 µM) | 100 µg/mL (≈ 246 µM) |  | 
O=C(O)c1cn(C2CC2)c2cc(N3CCNCC3)c(F)cc2c1=O [CIPROFLOXACIN] |  | 2 µg/mL (≈ 6.04 µM) |  | 2 µg/mL (≈ 6.04 µM) |  |  |  | 
OC(Cn1cncn1)(Cn1cncn1)c1ccc(F)cc1F [FLUCONAZOLE] | 8 µg/mL (≈ 26.1 µM) |  |  |  |  | 16 µg/mL (≈ 52.2 µM) |  | 

Reference: ChEMBL document CHEMBL3085670, “Synthesis, biological evaluation and docking studies of 4-aryloxymethyl coumarins derived from substructures and degradation products of vancomycin” (2013)
